Results on 1 molecule are retold here after paper PMC9424334 (Biomolecules & Therapeutics, 2022).

What all share (format): cell-based, human
In experiment [1] the test system is DACT family in MM.1S cells. As to the kind of experiment: Immunoblotting of DACT family expression. The following applies: 24 h. Put shortly: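 Total lysates were prepared in RIPA buffer with protease/phosphatase inhibitors and immunoblotted for DACT1, DACT2 and DACT3, normalised to GAPDH with chemiluminescence detection. Data are mean ± SEM.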
(In general: A western blot detects proteins with antibodies after separation by electrophoresis.)

In experiment [2] the test system is cleaved caspase-3 in MM.1S and RPMI8226 cells. As to the kind of experiment: Immunoblotting for cleaved caspase-3. The following applies: 1000 nM. In outline:
(§1)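 Total lysates were made in RIPA buffer with protease/phosphatase inhibitors, quantified by BCA and immunoblotted, with chemiluminescence detection and GAPDH normalisation. Data are mean ± SEM; one-way ANOVA vs control.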

In experiment [3] the test system is cyclin D1 and CDK4 in MM.1S and RPMI8226 cells. As to the kind of experiment: Immunoblotting for CDK4 and cyclin D1. The conditions noted are these: MM.1S cells, higher concentration ranges, 24 h. Put shortly:
as §1

Experiment [4] deals with acetylation of histone H3, H4 and tubulin in MM.1S cells. The experiment can be described thus: Immunoblotting of acetylated proteins. The following applies: 30-1000 nM, 6 h. Put shortly:
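Histones were extracted afterwards, and acetylation of histone H3, H4 and tubulin was assessed by immunoblotting with chemiluminescence detection.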

For `O=C(CCCCCCC(=O)Nc1ccccc1)NO` [SAHA, Suberoylanilide hydroxamic acid], in experiment [1] (3000 nM), the “protein expression of DACT3” value is “significantly enhanced”. The “protein expression of DACT1 and DACT2” value in experiment [1] is “not altered”. Also, in experiment [2], the “cleaved caspase-3” value was “only marginally increased”. The “expression level of CDK4 and Cyclin D1” value in experiment [3] is on record as “reduced”. Further, in experiment [4], the “acetylation intensity of histone H3 and H4” value is “increased”; the acetylation of tubulin entry is “increased”.
